ChEMBL document CHEMBL1255526, “Fused tricyclic pyrrolizinones that exhibit pseudo-irreversible blockade of the NK1 receptor” (Bioorg Med Chem Lett, 2010)

How the values were obtained:
[1] = biological target: T1, PXR (nuclear receptor subfamily 1 group I member 2) (Homo sapiens, UniProt O75469); assay: Inhibition of human PXR induction at 10 uM
T1 sequence (O75469 whole entry): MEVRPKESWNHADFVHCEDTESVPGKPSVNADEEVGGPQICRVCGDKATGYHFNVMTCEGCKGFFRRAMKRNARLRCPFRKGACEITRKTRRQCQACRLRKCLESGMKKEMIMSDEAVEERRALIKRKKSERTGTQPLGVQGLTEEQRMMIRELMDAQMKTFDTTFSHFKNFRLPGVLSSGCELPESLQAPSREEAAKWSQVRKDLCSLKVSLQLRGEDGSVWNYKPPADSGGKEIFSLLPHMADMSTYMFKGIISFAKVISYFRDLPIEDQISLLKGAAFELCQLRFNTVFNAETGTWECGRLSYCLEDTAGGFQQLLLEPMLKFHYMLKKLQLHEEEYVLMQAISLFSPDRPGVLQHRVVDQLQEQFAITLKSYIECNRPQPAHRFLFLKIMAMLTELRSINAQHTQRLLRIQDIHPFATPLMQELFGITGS
Procedure, shortened: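 Human PXR induction measured at 10 µM compound, expressed as % of maximal induction.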

[2] = Metabolic stability in rat microsomes assessed as compound remaining after 60 mins; assay type: ADME, Microsome; conditions: read-out: Stability
Procedure, shortened: (§1)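 Compound incubated 60 min with liver microsomes from human, dog, rat or rhesus; % parent remaining measured.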

Meriones unguiculatus [3] = assay: Inhibition of GR-73632-induced foot tapping in Mongolian gerbil at 3 mg/kg after 24 hrs; assay type: functional
Procedure, shortened: (§2)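 Gerbils given antagonist at the dose and pretreatment time shown (1 mg/kg at 1 h, 3 mg/kg at 24 h); foot tapping then induced with the NK1 agonist GR73632. Read-out is % inhibition of tapping; ED50 or ID50 from dose–response.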

Substance-P receptor [4] = biological target: T2, Substance-P receptor (Homo sapiens, UniProt P25103); assay: Displacement of [125I]substance P from human NK1 receptor expressed in CHO cells in presence of 50% dog serum; assay type: cell-based
Procedure, shortened: (§3)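 Radioligand binding: [125I]substance P displaced from human NK1 receptor expressed in CHO cells; IC50 determined. Also run with 50% serum added (human, dog, rhesus, rat or gerbil) to measure the serum shift.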

[5] = Metabolic stability in dog microsomes assessed as compound remaining after 60 mins; assay type: ADME, Canis lupus familiaris, Microsome; conditions: read-out: Stability; procedure, shortened: as §1
[6] = Oral bioavailability in rat; assay type: ADME, organism-based; conditions: in vivo
[7] = Metabolic stability in rhesus monkey microsomes assessed as compound remaining after 60 mins; assay type: ADME, Macaca mulatta, Microsome; conditions: read-out: Stability; procedure, shortened: as §1
[8] = Binding affinity to potassium channel IKr
[9] = Binding affinity to calcium channel
Procedure, shortened: (§4)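 Ion channel binding assay; IC50 values calculated for sodium channel and for calcium channel (Dlz site).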

[10] = Half life in dog; assay type: ADME, organism-based, Canis lupus familiaris; conditions: in vivo
Meriones unguiculatus [11] = species on record: Meriones unguiculatus; assay: Inhibition of GR-73632-induced foot tapping in Mongolian gerbil after 24 hrs; assay type: functional; procedure, shortened: as §2
[12] = Plasma clearance in dog; assay type: ADME, organism-based, Canis lupus familiaris
Substance-P receptor [13] = biological target: T2, Substance-P receptor; assay: Antagonist activity at human recombinant NK1 receptor expressed in CHO cells assessed as remaining substance P level at 100 nM after 30 mins by [H3]-inositol phosphate release assay; assay type: functional, cell-based
Procedure, shortened: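 CHO cells with recombinant human NK1 receptor, 2.5 × 10⁴ per well, plated overnight, then prelabelled overnight at 37 °C with [3H]-myo-inositol (10–25 Ci/mmol) in inositol-free medium with 0.02% BSA. LiCl 10 mM in HEPES-buffered inositol-free DMEM, 15 min. Antagonist at 100 nM or DMSO for 30 min, then substance P for 30 min. Stopped with formic acid. [3H]-inositol phosphate captured on yttrium silicate SPA beads, 2 h. Reported as % substance P response remaining.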

Substance-P receptor [14] = biological target: T2, Substance-P receptor; assay: Displacement of [125I]substance P from human NK1 receptor expressed in CHO cells in presence of 50% mongolian gerbil serum; assay type: cell-based; procedure, shortened: as §3
Substance-P receptor [15] = biological target: T2, Substance-P receptor; assay: Displacement of [125I]substance P from human NK1 receptor expressed in CHO cells; assay type: cell-based; procedure, shortened: as §3
[16] = Volume of distribution in rat; assay type: ADME, organism-based; conditions: in vivo
[17] = Half life in rat; assay type: ADME, organism-based; conditions: in vivo
Cytochrome P450 2D6 = Cytochrome P450 2D6 (Homo sapiens, UniProt P10635); assay: Inhibition of CYP2D6; assay type: ADME
[18] = Mean residence time in rat; assay type: ADME, organism-based; conditions: in vivo
Cytochrome P450 3A4 = Cytochrome P450 3A4 (Homo sapiens, UniProt P08684); assay: Inhibition of CYP3A4; assay type: ADME
[19] = Ratio of drug level in brain to plasma in Mongolian gerbil; assay type: ADME, Meriones unguiculatus; conditions: read-out: BPR
Substance-P receptor [20] = biological target: T2, Substance-P receptor; assay: Displacement of [125I]substance P from human NK1 receptor expressed in CHO cells in presence of 50% rhesus monkey serum; assay type: cell-based; procedure, shortened: as §3
[21] = Binding affinity to sodium channel; procedure, shortened: as §4
[22] = Metabolic stability in human microsomes assessed as compound remaining after 60 mins; assay type: ADME, Microsome; conditions: read-out: Stability; procedure, shortened: as §1
[23] = biological target: T3, Nuclear receptor subfamily 1 group I member 2 (Homo sapiens, UniProt O75469); assay: Inhibition of human PXR induction
T3 sequence (O75469 whole entry): T1 sequence (O75469 whole entry)

Substance-P receptor [24] = biological target: T2, Substance-P receptor; assay: Displacement of [125I]substance P from human NK1 receptor expressed in CHO cells in presence of 50% human serum; assay type: cell-based; procedure, shortened: as §3
Meriones unguiculatus [25] = species on record: Meriones unguiculatus; assay: Inhibition of GR-73632-induced foot tapping in Mongolian gerbil after 1 hr; assay type: functional; conditions: read-out: ID50 (the source's name); procedure, shortened: as §2
[26] = Plasma clearance in rat; assay type: ADME, organism-based
Cytochrome P450 2C9 = Cytochrome P450 2C9 (Homo sapiens, UniProt P11712); assay: Inhibition of CYP2C9; assay type: ADME
Substance-P receptor [27] = biological target: T2, Substance-P receptor; assay: Displacement of [125I]substance P from human NK1 receptor expressed in CHO cells in presence of 50% rat serum; assay type: cell-based; procedure, shortened: as §3

T2 sequence (P25103 whole entry): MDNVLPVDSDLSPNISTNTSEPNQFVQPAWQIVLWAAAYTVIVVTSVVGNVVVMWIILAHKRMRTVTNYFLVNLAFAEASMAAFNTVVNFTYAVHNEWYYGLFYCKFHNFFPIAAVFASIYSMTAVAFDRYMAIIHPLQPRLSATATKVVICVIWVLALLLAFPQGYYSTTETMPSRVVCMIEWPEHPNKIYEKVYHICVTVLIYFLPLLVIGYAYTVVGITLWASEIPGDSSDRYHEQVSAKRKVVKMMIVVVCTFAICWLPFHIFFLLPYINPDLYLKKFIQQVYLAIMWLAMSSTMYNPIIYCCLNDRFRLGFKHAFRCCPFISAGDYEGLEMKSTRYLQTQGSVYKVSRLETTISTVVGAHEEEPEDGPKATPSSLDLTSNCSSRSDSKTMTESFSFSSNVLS
Chain of Cytochrome P450 2D6 (P10635 whole entry): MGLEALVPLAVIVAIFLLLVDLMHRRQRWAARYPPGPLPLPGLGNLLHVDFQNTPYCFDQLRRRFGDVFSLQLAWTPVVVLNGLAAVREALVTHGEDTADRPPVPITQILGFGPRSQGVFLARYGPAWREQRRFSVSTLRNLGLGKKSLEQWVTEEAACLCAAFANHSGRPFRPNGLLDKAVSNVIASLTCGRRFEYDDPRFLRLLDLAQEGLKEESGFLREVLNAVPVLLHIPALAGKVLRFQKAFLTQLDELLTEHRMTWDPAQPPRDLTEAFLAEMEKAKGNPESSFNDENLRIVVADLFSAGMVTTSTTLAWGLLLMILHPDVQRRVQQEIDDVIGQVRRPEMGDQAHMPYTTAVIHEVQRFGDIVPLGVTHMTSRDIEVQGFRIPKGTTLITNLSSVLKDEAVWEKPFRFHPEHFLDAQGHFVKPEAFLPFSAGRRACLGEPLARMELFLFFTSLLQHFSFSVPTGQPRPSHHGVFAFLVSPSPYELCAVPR
Chain of Cytochrome P450 3A4 (P08684 whole entry): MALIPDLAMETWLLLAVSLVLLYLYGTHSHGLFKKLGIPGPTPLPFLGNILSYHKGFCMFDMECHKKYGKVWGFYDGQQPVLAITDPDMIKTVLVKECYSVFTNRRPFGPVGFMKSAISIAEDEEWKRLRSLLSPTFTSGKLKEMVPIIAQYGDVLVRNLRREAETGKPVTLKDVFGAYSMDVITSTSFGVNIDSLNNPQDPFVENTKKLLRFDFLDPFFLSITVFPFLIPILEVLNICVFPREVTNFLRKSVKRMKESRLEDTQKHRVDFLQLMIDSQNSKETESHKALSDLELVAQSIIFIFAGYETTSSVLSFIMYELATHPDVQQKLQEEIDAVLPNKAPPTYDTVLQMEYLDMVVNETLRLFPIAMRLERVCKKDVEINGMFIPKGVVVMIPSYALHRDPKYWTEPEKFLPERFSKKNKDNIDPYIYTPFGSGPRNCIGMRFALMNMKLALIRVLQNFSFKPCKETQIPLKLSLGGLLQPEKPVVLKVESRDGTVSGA
Chain of Cytochrome P450 2C9 (P11712 whole entry): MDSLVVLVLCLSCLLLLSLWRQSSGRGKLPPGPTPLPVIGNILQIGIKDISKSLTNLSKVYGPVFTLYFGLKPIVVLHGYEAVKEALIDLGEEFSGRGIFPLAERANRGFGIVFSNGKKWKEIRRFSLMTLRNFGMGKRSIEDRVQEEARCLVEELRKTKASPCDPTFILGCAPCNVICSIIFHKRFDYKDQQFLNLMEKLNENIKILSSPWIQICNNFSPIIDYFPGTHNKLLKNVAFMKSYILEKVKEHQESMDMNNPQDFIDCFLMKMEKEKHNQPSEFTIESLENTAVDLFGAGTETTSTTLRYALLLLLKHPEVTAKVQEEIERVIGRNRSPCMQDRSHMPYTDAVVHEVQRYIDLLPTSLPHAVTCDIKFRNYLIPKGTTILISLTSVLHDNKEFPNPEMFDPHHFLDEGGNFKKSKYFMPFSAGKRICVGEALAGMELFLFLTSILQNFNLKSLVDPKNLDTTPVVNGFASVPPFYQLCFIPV

Emax at 10 µM [1]: 37% | remaining at 1 h [2]: 96% | IC50 (Substance-P receptor [4]): 1.5 nM | remaining at 1 h [5]: 90% | bioavailability [6]: 88.8% | remaining at 1 h [7]: 99% | IC50 [9]: > 10000 nM | half-life [10]: 58 h | clearance [12]: 0.03 L/h/kg | Activity (Substance-P receptor [13]): 3% | IC50 (Substance-P receptor [14]): 1.9 nM | IC50 (Substance-P receptor [15]): 0.061 nM | Vd [16]: 4.03 L/kg | half-life [17]: 14.6 h | IC50 (Cytochrome P450 2D6): 17400 nM | MRT [18]: 4.67 h | IC50 (Cytochrome P450 3A4): 22700 nM | Kp [19]: 0.5 | IC50 (Substance-P receptor [20]): 0.4 nM | IC50 [21]: > 10000 nM | remaining at 1 h [22]: 96% | IC50 [23]: 8400 nM | IC50 (Substance-P receptor [24]): 0.7 nM | clearance [26]: 0.194 L/h/kg | IC50 (Cytochrome P450 2C9): 43100 nM | IC50 (Substance-P receptor [27]): 0.4 nM
Compound: C[C@@H](O[C@H]1CN2C(=O)[C@H]3C[C@@](C)(O)C[C@H]3[C@H]2[C@@H]1c1ccc(F)cc1)c1cc(C(F)(F)F)cc(C(F)(F)F)c1
inhibition in vivo at 3 mg/kg (Meriones unguiculatus [3]): 100% | IC50 [8]: 2470 nM | ED50 (Meriones unguiculatus [11]; read-out: ED50): 0.02 mg/kg | ED50 (Meriones unguiculatus [11]; read-out: ID50 (the source's name)): 0.02 mg/kg | ED50 (Meriones unguiculatus [25]): 0.02 mg/kg
